Data taken from ChEMBL document CHEMBL1926616, “Design, synthesis and biological evaluation of novel glycosylated diphyllin derivatives as topoisomerase II inhibitors” (Eur J Med Chem, 2012).
One block for each compound: values may come before it. Activity calls are given as the source filed them. The calls are words filed in the database; no cut-off is given here.

What was measured:
[1] = tested on: HCT-116; assay: Cell cycle arrest in human HCT116 cells assessed as accumulation at G2/M phase after 24 hrs using propidium iodide stain by FACS-flow cytometry; format: functional, cell-based
[2] = tested on: HL-60; assay: Induction of apoptosis in human HL60 cells assessed as DNA fragmentation at 10 uM after 36 hrs by gel electrophoresis; format: functional, cell-based
Summary of the method: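 HL-60 cells were seeded and exposed to compound for 36 h. Harvested cells were lysed with an equal volume of 1.2% SDS, and the fragmented DNA was extracted and resolved by gel electrophoresis.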

[3] = tested on: HL-60; assay: Cell cycle arrest in human HL60 cells assessed as accumulation at G0/G1 phase at 1 to 10 uM using propidium iodide stain by FACS-flow cytometry; format: functional, cell-based; settings: TDE = time-dependent effect
[4] = tested on: HCT-116; assay: Cell cycle arrest in human HCT116 cells assessed as accumulation at G2/M phase at 1 to 10 uM using propidium iodide stain by FACS-flow cytometry; format: functional, cell-based; settings: TDE = time-dependent effect
[5] = tested on: K562; assay: Resistance index, ratio of IC50 for adriamycin-selected multi drug-resistant human K562 cells to IC50 for human K562 cells; format: functional
Summary of the method: (§1)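 Resistance factor is the IC50 in the resistant line divided by the IC50 in the parental line. Both IC50s come from 72 h SRB/MTT growth-inhibition assays, derived by the Logit method from at least 3 independent tests.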

[6] = tested on: HL-60; assay: Cell cycle arrest in human HL60 cells assessed as accumulation at G2/M phase at 1 to 10 uM using propidium iodide stain by FACS-flow cytometry; format: functional, cell-based; settings: TDE = time-dependent effect
[7] = tested on: HL-60; assay: Cell cycle arrest in human HL60 cells assessed as accumulation at G0/G1 phase after 24 hrs using propidium iodide stain by FACS-flow cytometry; format: functional, cell-based
[8] = tested on: KB; assay: Cytotoxicity against human KB cells after 72 hrs by sulforhodamine B and MTT assay; format: functional, cell-based
Summary of the method: (§2)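 Log-phase cells were plated overnight and exposed for 72 h to a 5-concentration gradient, in triplicate wells. SRB arm: 10% cold TCA fixation for 1 h at 4 °C, 4 mg/ml SRB in 1% acetic acid for 15 min, dye dissolved in 10 mM Tris-HCl, read at 520 nm. MTT arm: 5 mg/mL MTT for 4 h at 37 °C, SDS-isobutanol-HCl solubilisation for 12–20 h, read at 570 nm. IC50 by Logit method from at least 3 independent tests.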

[9] = tested on: KB; assay: Cytotoxicity against vincristine-selected multi drug-resistant human KB cells after 72 hrs by sulforhodamine B and MTT assay; format: functional, cell-based
Summary of the method: (§3)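 Log-phase cells were seeded, preincubated (overnight for SRB, 24 h for MTT), then given a five-concentration gradient in triplicate wells for 72 h. For MTT, reagent was added for 4 h at 37 °C, solubilized in SDS-isobutanol-HCl for 12-20 h, and read at 570 nm. IC50 was derived by the Logit method from at least 3 independent tests.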

[10] = tested on: HCT-116; assay: Cell cycle arrest in human HCT116 cells assessed as accumulation at G0/G1 phase at 1 to 10 uM using propidium iodide stain by FACS-flow cytometry; format: functional, cell-based; settings: TDE = time-dependent effect
[11] = tested on: K562; assay: Cytotoxicity against adriamycin-selected multi drug-resistant human K562 cells after 72 hrs by sulforhodamine B and MTT assay; format: functional, cell-based; settings: K562, 72 h; summary of the method: as §3
[12] = tested on: HL-60; assay: Cell cycle arrest in human HL60 cells assessed as accumulation at G0/G1 phase at 10 uM after 24 hrs using propidium iodide stain by FACS-flow cytometry (reference value: 39%); format: functional
[13] = tested on: MCF7; assay: Cytotoxicity against human MCF7 cells after 72 hrs by sulforhodamine B and MTT assay; format: functional, cell-based; settings: MCF7, 72 h; summary of the method: as §2
[14] = tested on: HL-60; assay: Cell cycle arrest in human HL60 cells assessed as accumulation at G0/G1 phase at 1 uM after 24 hrs using propidium iodide stain by FACS-flow cytometry (reference value: 39%); format: functional
[15] = tested on: HL-60; assay: Cell cycle arrest in human HL60 cells assessed as accumulation at G2/M phase at 1 uM after 24 hrs using propidium iodide stain by FACS-flow cytometry (reference value: 22.6%); format: functional
[16] = tested on: HL-60; assay: Cell cycle arrest in human HL60 cells assessed as accumulation at G2/M phase after 24 hrs using propidium iodide stain by FACS-flow cytometry; format: functional, cell-based
[17] = tested on: HL-60; assay: Cell cycle arrest in human HL60 cells assessed as accumulation at S phase at 1 uM after 24 hrs using propidium iodide stain by FACS-flow cytometry (reference value: 38.4%); format: functional
[18] = tested on: KB; assay: Resistance index, ratio of IC50 for vincristine-selected multi drug-resistant human KB cells to IC50 for human KB cells; format: functional; summary of the method: as §1
[19] = tested on: HCT-116; assay: Cell cycle arrest in human HCT116 cells assessed as accumulation at G2/M phase at 1 to 10 uM after 24 hrs using propidium iodide stain by FACS-flow cytometry; format: functional, cell-based
[20] = tested on: HCT-116; assay: Cell cycle arrest in human HCT116 cells assessed as accumulation at G0/G1 phase after 24 hrs using propidium iodide stain by FACS-flow cytometry; format: functional, cell-based
[21] = tested on: HL-60; assay: Cell cycle arrest in human HL60 cells assessed as accumulation at G2/M phase at 10 uM after 24 hrs using propidium iodide stain by FACS-flow cytometry (reference value: 22.6%); format: functional
[22] = tested on: K562; assay: Cytotoxicity against human K562 cells after 72 hrs by sulforhodamine B and MTT assay; format: functional, cell-based; settings: K562, 72 h; summary of the method: as §3
[23] = molecular target: DNA topoisomerase 2-alpha (Homo sapiens) (UniProt P11388); assay: Inhibition of human topoisomerase 2-mediated decatenation of kinetoplast DNA at 100 uM after 15 mins by agarose gel electrophoresis
Summary of the method: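 ATP-dependent kDNA decatenation by 1 unit Topo II in 50 mM Tris-HCl pH 7.7, 50 mM KCl, 5 mM MgCl2, 1 mM ATP, 0.5 mM DTT, 0.5 mM EDTA and BSA, run for 15 min at 37 °C. Stopped with 10% SDS, then run on 1% agarose in TAE at 4 V/cm for 1 h and stained with ethidium bromide.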

[24] = tested on: HCT-116; assay: Cytotoxicity against human HCT116 cells after 72 hrs by sulforhodamine B and MTT assay; format: functional, cell-based; settings: HCT-116, 72 h; summary of the method: as §2
[25] = tested on: HCT-116; assay: Cell cycle arrest in human HCT116 cells assessed as accumulation at G0/G1 phase at 1 to 10 uM after 24 hrs using propidium iodide stain by FACS-flow cytometry; format: functional, cell-based
[26] = tested on: HL-60; assay: Cell cycle arrest in human HL60 cells assessed as accumulation at S phase at 10 uM after 24 hrs using propidium iodide stain by FACS-flow cytometry (reference value: 38.4%); format: functional

DNA topoisomerase 2-alpha (Homo sapiens), sequence (P11388 whole entry): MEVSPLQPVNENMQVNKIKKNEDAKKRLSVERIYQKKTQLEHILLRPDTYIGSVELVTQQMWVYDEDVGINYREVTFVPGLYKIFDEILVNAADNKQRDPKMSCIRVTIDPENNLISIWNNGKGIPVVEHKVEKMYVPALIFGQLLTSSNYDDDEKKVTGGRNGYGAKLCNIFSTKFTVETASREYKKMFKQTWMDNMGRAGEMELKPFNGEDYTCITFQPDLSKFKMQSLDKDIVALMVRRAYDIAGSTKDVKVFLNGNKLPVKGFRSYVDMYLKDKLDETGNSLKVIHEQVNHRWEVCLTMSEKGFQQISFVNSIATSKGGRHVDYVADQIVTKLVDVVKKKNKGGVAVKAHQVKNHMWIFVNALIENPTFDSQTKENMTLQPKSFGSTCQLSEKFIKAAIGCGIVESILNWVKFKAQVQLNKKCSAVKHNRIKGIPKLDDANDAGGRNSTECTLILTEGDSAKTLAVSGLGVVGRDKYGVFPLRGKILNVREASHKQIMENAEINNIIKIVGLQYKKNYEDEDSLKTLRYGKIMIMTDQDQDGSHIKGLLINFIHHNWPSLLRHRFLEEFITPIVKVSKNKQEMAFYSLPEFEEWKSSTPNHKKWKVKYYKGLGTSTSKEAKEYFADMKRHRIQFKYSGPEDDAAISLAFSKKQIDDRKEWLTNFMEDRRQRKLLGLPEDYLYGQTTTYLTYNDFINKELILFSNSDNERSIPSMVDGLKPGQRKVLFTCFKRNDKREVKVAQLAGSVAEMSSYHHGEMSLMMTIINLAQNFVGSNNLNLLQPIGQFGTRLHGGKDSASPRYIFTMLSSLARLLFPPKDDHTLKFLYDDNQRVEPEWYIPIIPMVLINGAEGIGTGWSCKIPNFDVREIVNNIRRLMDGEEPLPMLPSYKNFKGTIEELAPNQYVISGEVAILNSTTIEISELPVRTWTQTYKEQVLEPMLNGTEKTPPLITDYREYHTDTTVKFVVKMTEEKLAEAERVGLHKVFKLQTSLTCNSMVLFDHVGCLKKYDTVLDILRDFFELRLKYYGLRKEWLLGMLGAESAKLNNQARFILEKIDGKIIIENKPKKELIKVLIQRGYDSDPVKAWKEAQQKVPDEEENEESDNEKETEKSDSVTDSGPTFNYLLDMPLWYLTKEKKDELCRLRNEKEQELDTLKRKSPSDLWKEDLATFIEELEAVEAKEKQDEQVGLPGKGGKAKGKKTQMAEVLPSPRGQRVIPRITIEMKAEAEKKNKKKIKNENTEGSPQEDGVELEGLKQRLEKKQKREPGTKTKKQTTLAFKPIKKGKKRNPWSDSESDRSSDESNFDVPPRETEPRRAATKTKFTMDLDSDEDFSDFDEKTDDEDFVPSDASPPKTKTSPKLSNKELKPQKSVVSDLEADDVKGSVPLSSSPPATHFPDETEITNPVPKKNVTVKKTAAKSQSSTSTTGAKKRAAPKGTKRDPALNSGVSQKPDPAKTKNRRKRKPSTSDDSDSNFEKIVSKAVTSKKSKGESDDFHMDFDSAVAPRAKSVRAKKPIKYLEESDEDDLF

inhibition [23]: Active
Compound: COc1cc2c(O[C@@H]3O[C@@H]4CO[C@@H](C(C)C)O[C@H]4[C@H](O)[C@H]3O)c3c(c(-c4ccc5c(c4)OCO5)c2cc1OC)C(=O)OC3
IC50 [8]: 0.0006 µM
IC50 [13]: 0.0002 µM
IC50 [24]: 0.016 µM

inhibition [23]: Active
Compound: COc1cc2c(O[C@@H]3O[C@@H]4CO[C@@H](C)O[C@H]4[C@H](O)[C@H]3O)c3c(c(-c4ccc5c(c4)OCO5)c2cc1OC)C(=O)OC3
Activity [1]: Dose-dependent effect
Activity [2]: Active
Activity [3]: tde
Activity [4]: tde
Ratio IC50 [5]: 19.4
Activity [6]: tde
Activity [7]: Dose-dependent effect
IC50 [8]: 0.003 µM
IC50 [9]: 0.076 µM
Activity [10]: tde
IC50 [11]: 0.853 µM
Activity [12]: 56.2%
IC50 [13]: 0.004 µM
Activity [14]: 53.6%
Activity [15]: 22.9%
Activity [16]: Dose-dependent effect
Activity [17]: 23.4%
Ratio IC50 [18]: 25.3
Activity [19]: Active
Activity [20]: Dose-dependent effect
Activity [21]: 24.6%
IC50 [22]: 0.044 µM
IC50 [24]: 0.008 µM
Activity [25]: Active
Activity [26]: 19.2%

inhibition [23]: inactive
Compound: COc1cc([C@@H]2c3cc4c(cc3[C@@H](O[C@@H]3O[C@@H]5CO[C@@H](C)O[C@H]5[C@H](O)[C@H]3O)[C@H]3COC(=O)[C@H]23)OCO4)cc(OC)c1O [ETOPOSIDE]
Ratio IC50 [5]: 47.1
IC50 [8]: 0.85 µM
IC50 [9]: 153 µM
IC50 [11]: 243 µM
IC50 [13]: 1.09 µM
Ratio IC50 [18]: 180.3
IC50 [22]: 5.16 µM
IC50 [24]: 0.91 µM

Continued, compound first:

Compound: COc1cc2c(O[C@@H]3O[C@H](C)[C@@H](OC(C)=O)[C@H](OC(C)=O)[C@H]3OC(C)=O)c3c(c(-c4ccc5c(c4)OCO5)c2cc1OC)C(=O)OC3
Activity [1]: Dose-dependent effect
Activity [2]: Active
Activity [3]: tde
Activity [4]: tde
Ratio IC50 [5]: 9.5
Activity [6]: tde
Activity [7]: Dose-dependent effect
IC50 [8]: 0.44 µM
IC50 [9]: 1.32 µM
Activity [10]: tde
IC50 [11]: 7.66 µM
Activity [12]: 55%
IC50 [13]: 0.38 µM
Activity [14]: 46.4%
Activity [15]: 17.4%
Activity [16]: Dose-dependent effect
Activity [17]: 36.3%
Ratio IC50 [18]: 3
Activity [19]: Active
Activity [20]: Dose-dependent effect
Activity [21]: 25.7%
IC50 [22]: 0.808 µM
inhibition [23]: Active
IC50 [24]: 0.27 µM
Activity [25]: Active
Activity [26]: 19.3%

Compound: COc1cccc2c1C(=O)c1c(O)c3c(c(O)c1C2=O)C[C@@](O)(C(=O)CO)C[C@@H]3O[C@H]1C[C@H](N)[C@H](O)[C@H](C)O1 [DOXORUBICIN]
Ratio IC50 [5]: 132.2

Compound: COc1cc2c(O[C@@H]3O[C@H](CO)[C@@H](O)[C@H](O)[C@H]3O)c3c(c(-c4ccc5c(c4)OCO5)c2cc1OC)C(=O)OC3
IC50 [8]: > 10 µM
IC50 [13]: 2.44 µM
inhibition [23]: inactive
IC50 [24]: 9.67 µM

Compound: COC[C@H]1O[C@@H](Oc2c3c(c(-c4ccc5c(c4)OCO5)c4cc(OC)c(OC)cc24)C(=O)OC3)[C@H](O)[C@@H](O)[C@@H]1O
IC50 [8]: 4.5 µM
IC50 [13]: > 10 µM
inhibition [23]: inactive
IC50 [24]: > 10 µM

Compound: COc1cc2c(O[C@@H]3O[C@H](C)[C@H](O)[C@H](O)[C@H]3O)c3c(c(-c4ccc5c(c4)OCO5)c2cc1OC)C(=O)OC3
Activity [2]: Active
IC50 [8]: 3.05 µM
Activity [12]: 40.5%
IC50 [13]: 1.81 µM
Activity [14]: 38.6%
Activity [15]: 31.5%
Activity [17]: 30%
Activity [19]: inactive
Activity [21]: 24.9%
inhibition [23]: inactive
IC50 [24]: 6.43 µM
Activity [25]: inactive
Activity [26]: 34.6%
